Bioassay records from PubChem BioAssay.
The sample as a whole holds a higher share of hits than the screen did.
FGF22 binding: shifts melting point of recombinant human FGF22. actives 1.5% (n = 340,000). activity (Tm shift, normalised), % at 9.99 µM. recombinant FGF22 thermal shift, SYPRO orange fluorescence; percent of sucrose octasulfate shift, DMSO zero. Q9HCT0;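 active = mean Tm shift, scaled 0 neutral to 100 positive control, at about 1.3% or above, every replicate too, limit read from the data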
PDI inh: PDI (human) enzyme inhibition; P07237; PDI insulin aggregation turbidity, A650, 90 min; inhibition, % at 10 µM; actives 0.052% (n = 350,000); AID 588391;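 active = mean inhibition across replicates of 30% or more, whatever share of single replicates reach that level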
Target sequence (P07237 whole entry, looked up): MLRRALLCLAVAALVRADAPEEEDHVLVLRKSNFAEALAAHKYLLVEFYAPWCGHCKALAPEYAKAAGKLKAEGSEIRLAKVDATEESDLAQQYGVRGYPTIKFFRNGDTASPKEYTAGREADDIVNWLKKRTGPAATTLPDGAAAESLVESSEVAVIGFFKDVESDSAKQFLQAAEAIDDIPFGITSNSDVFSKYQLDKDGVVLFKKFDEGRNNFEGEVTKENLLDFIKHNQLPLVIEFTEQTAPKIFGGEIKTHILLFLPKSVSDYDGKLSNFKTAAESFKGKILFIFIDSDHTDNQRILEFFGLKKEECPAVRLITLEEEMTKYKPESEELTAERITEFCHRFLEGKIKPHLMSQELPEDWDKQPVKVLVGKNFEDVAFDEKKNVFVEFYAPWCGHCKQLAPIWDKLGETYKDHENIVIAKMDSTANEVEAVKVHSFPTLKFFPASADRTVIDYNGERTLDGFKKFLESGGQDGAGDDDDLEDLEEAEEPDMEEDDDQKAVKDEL
ERAP1 HTS inh: ERAP1 (human) enzyme inhibition. recombinant ERAP1, Leu-AMC fluorescence, 60 min. inhibition, % at 10.7 µM. actives 0.15% (n = 340,000). Q9NZ08;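 active = mean replicate inhibition of at least 30%, or all replicates individually reaching that 30% level; inactive = mean below 30% and not every replicate reaching it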
S100A4 inh HTS: inhibitors of human S100A4 binding to myosin IIA peptide. S100A4/TAMRA-MyoIIA peptide fluorescence polarization. AID 652163. actives 0.14% (n = 360,000). inhibition, % at 10.7 µM. P26447;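 active = mean inhibition of at least 70% across replicates, with every replicate also reaching that level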
Target sequence (P26447 whole entry, looked up): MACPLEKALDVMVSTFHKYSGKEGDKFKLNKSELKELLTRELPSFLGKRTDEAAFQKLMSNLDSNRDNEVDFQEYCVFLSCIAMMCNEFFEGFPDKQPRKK
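Assay system: human S100A4 monomer with TAMRA-labelled myosin IIA peptide / Buffer or medium: Calcium-containing HEPES buffer, pH 7.2 / Reagent: TAMRA-labelled myosin IIA heavy-chain peptide probe, 5 nM / Compound: one dose per compound / Timing: polarization read 5 min after assay mix addition, stable 5–60 min / Benchmarks: neutral control DMSO, positive control TFP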
ERp5 inh: inhibitors of human ERp5; actives 0.05% (n = 350,000); inhibition, % at 9.99 µM; ERp5 insulin aggregation, absorbance 650 nm, 90 min;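 active = mean replicate inhibition above about 25%, with every replicate also reaching it, limit read from the data, passing the limit was not always enough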
A number is an active result; – = inactive; · = not tested or not shown.

SMILES	FGF22 binding	PDI inh	ERAP1 HTS inh	S100A4 inh HTS	ERp5 inh
Fc1ccc(CCNC(=S)Nc2ccc(F)c(Cl)c2)cc1	1.9	–	–	–	–
C=CCNc1nc(C(=O)OCC(=O)c2ccc(OC)cc2OC)cs1	–	–	–	–	–
c1ccc(CNC23CC4CC(CC(C4)C2)C3)nc1	43	–	–	–	–
Cc1ccc([C@H]2C[C@H](O)[C@@H](n3cc(-c4ccc(F)cc4)nn3)CN2C(=O)c2cccs2)cc1	–	–	–	–	–
O=C(N/N=C/c1c[nH]c2ccccc12)c1ccccc1	–	–	–	–	–
CO[C@H]1CN(C)C(=O)c2ccc(NS(=O)(=O)c3ccc(Oc4ccccc4)cc3)cc2OC[C@H](C)NC[C@H]1C	–	·	–	–	–
CC(=O)N/N=C(\C)CC(=O)Nc1ccc2c(c1)OCCO2	43	–	–	–	–
CC(C)(C)C(=O)O/N=C(\N)c1ccc([N+](=O)[O-])s1	–	–	–	–	–
CC(=O)OCC1OC(COC(C)=O)(c2ccc(C)cc2)C(OC(C)=O)C1OC(C)=O (configuration not stated)	51.1	–	–	–	–
O=Cc1ccc(-c2ccccc2C(=O)O)o1	43	–	–	–	–
O=C1C(Cl)=C(N2CCC(C(=O)O)CC2)C(=O)c2ccccc21	·	–	·	·	·
Nc1nc2c(s1)COc1ccccc1-2	43	–	–	–	–
CC(C)C(NC(=O)C1CCC(C(C)(C)C)CC1)C(=O)NCCc1ccc(S(N)(=O)=O)cc1 (configuration not stated)	–	–	–	–	–
CC(C)c1cc(N=NC(N)=O)cc(C(C)C)c1O	·	–	·	·	·
Nc1ncnc2c(C3OC(CO)C(O)C3O)scc12 (configuration not stated)	43	–	–	–	–
C[C@@H]1CN([C@@H](C)CO)C(=O)c2cc(C3=CCCCC3)cnc2O[C@@H]1CN(C)C(=O)c1cccc(F)c1	–	·	–	–	–
CCOc1cc(/C=N/NC(=O)C(N)=O)cc(Br)c1O	43.3	–	–	–	–
COc1ccc(-c2cnc3c(c2)C(=O)N([C@@H](C)CO)C[C@@H](C)[C@@H](CN(C)Cc2cccnc2)O3)cc1	–	·	–	–	–
O=C(C[C@H]1CC[C@H](NC(=O)Nc2ccc(C(F)(F)F)cc2)[C@@H](CO)O1)NCc1cc(F)cc(F)c1	–	·	–	–	–
O=C(NCc1cc(C(F)(F)F)cc(C(F)(F)F)c1)C1CC(c2ccc(C(F)(F)F)cc2)=NO1 (configuration not stated)	41.2	–	–	–	–
Cc1cc(C)n(C(=O)CCCn2cc([N+](=O)[O-])cn2)n1	43.0	–	–	–	–
Cc1ccccc1NC(=O)CCC(=O)N/N=C/c1cccnc1	–	–	–	–	–
O=C(NCC1CCCO1)C(=O)N/N=C/c1ccccc1C(=O)O (configuration not stated)	43	–	–	–	–
COC(=O)c1cc([N+](=O)[O-])c(-n2cncn2)c([N+](=O)[O-])c1	43	–	–	–	–
C[C@@H]1CN([C@@H](C)CO)C(=O)c2cc(-c3cccnc3)cnc2O[C@@H]1CN(C)C	–	·	–	–	–
SMILES	FGF22 binding	PDI inh	ERAP1 HTS inh	S100A4 inh HTS	ERp5 inh
CCC1CCCCN1C(=O)CCc1nnc(Cc2c[nH]c3ccccc23)o1 (configuration not stated)	–	–	–	–	–
Cc1n(N)c2ccccc2[n+]1CC(=O)c1ccccc1	43.1	–	–	–	–
COc1ccc(C(NC(=O)C2C3C=CC(C3)C2C(=O)O)c2ccccc2)cc1 (configuration not stated)	52	–	–	–	–
Cc1ccc(NC(=O)COC(=O)Cn2cnc3c2c(=O)n(C)c(=O)n3C)cc1Cl	–	–	–	–	–
CC(C)CC#Cc1ccc([C@@H]2[C@H](CO)N3C(=O)CN(C(=O)c4ccccn4)C[C@@H]23)cc1	·	·	–	107	–
Cc1ccc(NC(=O)N2CCCC2C(=O)NCC2CCCO2)cc1 (configuration not stated)	43	–	–	–	–
CCN(C(=O)COC(=O)c1ccccc1NC(=O)c1ccco1)C1CCS(=O)(=O)C1 (configuration not stated)	43.2	–	–	–	–
Cc1c(C(C)C)c(=O)n(-c2ccc(S(=O)(=O)NCc3ccccc3)cc2)n1C	43	–	–	–	–
O=c1c2c([N+](=O)[O-])cc([N+](=O)[O-])cc2sn1Cc1ccccc1	–	–	87.8	–	–
COc1cc(C(=O)N/C(=C\c2cn(S(=O)(=O)N(C)C)c3ccccc23)C(=O)NCCCO)cc(OC)c1OC	43.5	–	–	–	–
Nc1nc(SCC(=O)Nc2ccc([N+](=O)[O-])cc2)[nH]c(=O)c1NC(=O)c1ccc(Br)cc1	–	–	–	–	–
Cc1ccc(NC(=O)CSc2nnc(-c3ccco3)n2N)cc1F	–	–	–	–	–
COc1cccc(-n2c(C)cc(/C=C3/C(=N)N4C(=NC3=O)SN=C4S(C)(=O)=O)c2C)c1	1.4	–	–	–	–
Cc1ccc(S(=O)(=O)N[C@H]2C=C[C@H](CC(=O)N3CCc4ccccc4C3)O[C@@H]2CO)cc1	–	·	–	–	–
CCOC(=O)C1CCCN(C(=O)CSCc2ccccc2)C1 (configuration not stated)	·	–	·	·	·
CC(NC(=O)c1ccc(Cl)cc1)C1CC2CCC1C2 (configuration not stated)	–	–	–	–	–
O=C(NN=Cc1ccccc1C(=O)O)C(=O)NN=Cc1ccccc1C(=O)O	–	–	–	–	–
COc1ccc(NC(=O)N(C)C[C@@H]2Oc3ccc(N(C)C)cc3C(=O)N([C@H](C)CO)C[C@@H]2C)cc1	·	·	–	–	–
CCOC(=O)c1cnn(-c2ccccc2)c1NC(=O)c1ccc(C)cc1	·	–	·	·	·
